Source: ChEMBL document CHEMBL1156246 (J Med Chem, 2009)
Calls of active or inactive are those of the source. No cut-off for these calls is given here.

How the values were obtained:
[1] = biological target: Dihydropyrimidinase-related protein 2 (Mus musculus) (UniProt O08553); experiment: Binding affinity to CRMP2 in ICR mouse brain […] at 5 uM by Western blot analysis in presence of rhodamine-containing 4-(3-azidopropylcarbamoyl)-2-(3,6-bis(dimethylamino)xanthylium-9-yl)benzoate; assay type: tissue-based
Rattus norvegicus [2] = experiment: Anticonvulsant activity in po dosed Sprague-Dawley rat assessed as protection against subcutaneous metrazole-induced seizures; assay type: functional, organism-based
Method in brief: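 Male albino Sprague-Dawley rats, oral dosing; subcutaneous metrazol seizure test by previously reported methods within the NIH Anticonvulsant Screening Program.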

Mus musculus [3] = experiment: Anticonvulsant activity in ip dosed albino mouse assessed as protection against subcutaneous metrazole-induced seizures; assay type: functional, organism-based
Method in brief: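 Male albino Carworth Farms No. 1 mice, dosed intraperitoneally; subcutaneous metrazol seizure model run by previously reported methods under the NIH Anticonvulsant Screening Program; protection against seizures scored.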

Mus musculus [4] = experiment: Anticonvulsant activity in ip dosed albino mouse assessed as protection against maximal electroshock-induced seizures; assay type: functional
Method in brief: (§1)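 Male rodents screened through the NIH Anticonvulsant Screening Program: albino Carworth Farms No. 1 mice given compound ip, albino Sprague-Dawley rats given compound po. Maximal electroshock test: tonic hindlimb seizures were induced by corneal electrical stimulation. ED50 is given in mg/kg.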

[5] = Neurotoxicity in ip dosed albino mouse by rotarod test; assay type: toxicity, organism-based; details: in vivo
Rattus norvegicus [6] = experiment: Neurotoxicity in po dosed Sprague-Dawley rat assessed as time of peak effect by rotarod test; assay type: toxicity, organism-based; details: in vivo
Rattus norvegicus [7] = experiment: Anticonvulsant activity against maximal electroshock-induced seizures in po dosed Sprague-Dawley rat assessed as time of peak effect; assay type: functional
Mus musculus [8] = experiment: Anticonvulsant activity against maximal electroshock-induced seizures in ip dosed albino mouse assessed as time of peak effect; assay type: functional
Rattus norvegicus [9] = experiment: Anticonvulsant activity in po dosed Sprague-Dawley rat assessed as protection against maximal electroshock-induced seizures; assay type: functional; method in brief: as §1
[10] = Neurotoxicity in po dosed Sprague-Dawley rat by rotarod test; assay type: toxicity, organism-based; details: in vivo
Mus musculus [11] = experiment: Anticonvulsant activity in ip dosed albino mouse assessed as protection against 6 Hz electric shock-induced seizures; assay type: functional
Method in brief: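 6 Hz psychomotor seizure test in mice dosed ip, with stimulation at 32 mA.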

Mus musculus [12] = experiment: Neurotoxicity in ip dosed albino mouse assessed as time of peak effect by rotarod test; assay type: toxicity, organism-based; details: in vivo
Rattus norvegicus [13] = experiment: Toxicity in Sprague-Dawley rat assessed as occurrence of ataxia at 300 mg/kg, po; assay type: organism-based; design: dose 300 mg/kg, route oral; details: in vivo
[14] = biological target: Dihydropyrimidinase-related protein 2 (Mus musculus) (UniProt O08553); experiment: Binding affinity to CRMP2 in ICR mouse brain […] at 5 uM by in-gel tryptic digestion analysis in presence of rhodamine-containing 4-(3-azidopropylcarbamoyl)-2-(3,6-bis(dimethylamino)xanthylium-9-yl)benzoate; assay type: tissue-based
Method in brief: (§2)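 Brain soluble fraction from male 2-month ICR mice was Dounce-homogenized in 50 mM HEPES pH 7.4 and spun at 1200 × g then 100,000 × g at 4 °C. The fraction was exchanged into HEPES pH 8.0 at 2.0 mg/mL, treated with agent (5 μM, 30 min, room temperature), then clicked to rhodamine-azide (50 μM) with TCEP 1 mM, TBTA 200 μM and CuSO4 1 mM for 1 h. After SDS-PAGE, the ~62 kDa band was trypsin-digested, iTRAQ-labelled and analysed by LC-MS/MS.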

[15] = biological target: Dihydropyrimidinase-related protein 2 (Mus musculus) (UniProt O08553); experiment: Binding affinity to CRMP2 in ICR mouse brain […] at 5 uM by mass spectrometry in presence of rhodamine-containing 4-(3-azidopropylcarbamoyl)-2-(3,6-bis(dimethylamino)xanthylium-9-yl)benzoate; assay type: tissue-based; method in brief: as §2
Mus musculus [16] = experiment: Anticonvulsant activity against 6 Hz electric shock-induced seizures in ip dosed albino mouse assessed as time of peak effect; assay type: functional
Mus musculus [17] = experiment: Protective index, ratio of TD50 for ip dosed albino mouse to ED50 for protection against maximal electroshock-induced seizures in ip dosed albino mouse; assay type: functional
Rattus norvegicus [18] = experiment: Protective index, ratio of TD50 for po dosed Sprague-Dawley rat to ED50 for protection against maximal electroshock-induced seizures in po dosed Sprague-Dawley rat; assay type: functional
[19] = biological target: Dihydropyrimidinase-related protein 2 (Mus musculus) (UniProt O08553); experiment: Binding affinity to CRMP2 in ICR mouse brain […] at 5 uM by Western blot analysis in presence of rhodamine-containing 4-(3,6,9,12-tetraoxapentadec-14-ynylcarbamoyl)-2-(3,6-bis(dimethylamino)xanthylium-9-yl)benzoate; assay type: tissue-based
Method in brief: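 Soluble brain proteome from male 2-month ICR mice was Dounce-homogenized in 50 mM HEPES pH 7.4. It was spun at 1200 × g for 12 min, then at 100,000 × g for 1 h at 4 °C, and exchanged into pH 8.0 HEPES. Aliquots (2.0 mg/mL protein) got 5 μM agent for 30 min at RT. Click reaction used rhodamine-alkyne 50 μM, TCEP 1 mM, TBTA 200 μM, CuSO4 1 mM, 1 h RT. Read-out: SDS-PAGE, in-gel fluorescence (ex 555/em 580 nm).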

Row | Structure (SMILES) | Activity [1] | Activity (Rattus norvegicus [2]) | Activity (Mus musculus [3]) | ED50 (Mus musculus [4]) | TD50 [5] | Time (Rattus norvegicus [6]) | Time (Rattus norvegicus [7]) | Time (Mus musculus [8]) | ED50 (Rattus norvegicus [9]) | TD50 [10] | ED50 (Mus musculus [11]) | Time (Mus musculus [12]) | Activity (Rattus norvegicus [13]) | Activity [14] | Activity [15] | Time (Mus musculus [16]) | Ratio TD50/ED50 (Mus musculus [17]) | Ratio TD50/ED50 (Rattus norvegicus [18]) | Activity [19]
1 | C#Cc1ccc(CNC(=O)[C@H](COCCN=C=S)NC(C)=O)cc1 | inactive | inactive | inactive | – | – | – | – | – | – | – | – | – | – | – | – | – | – | – | –
2 | CC(=O)N[C@H](COCCN=C=S)C(=O)NCc1ccccc1 | – | inactive | inactive | > 300 mg/kg | 30 mg/kg | 4 h | 4 h | 0.5 h | < 30 mg/kg | > 30 mg/kg | – | – | – | – | – | – | – | – | –
3 | C#CCOC[C@H](NC(C)=O)C(=O)NCc1ccccc1 | – | inactive | inactive | > 300 mg/kg | > 300 mg/kg | – | – | – | 30 mg/kg | > 30 mg/kg | > 30 mg/kg | – | – | – | – | – | – | – | –
4 | COC[C@@H](NC(C)=O)C(=O)NCc1ccccc1 [LACOSAMIDE] | – | inactive | inactive | – | – | 0.5 h | 0.5 h | 0.5 h | 4.2 mg/kg | > 250 mg/kg | 10 mg/kg | 0.25 h | – | – | – | – | – | – | –
5 | O=C1NC(=O)C(c2ccccc2)(c2ccccc2)N1 [PHENYTOIN] | – | inactive | inactive | – | – | – | 4 h | 2 h | > 30 mg/kg | – | – | 2 h | Non-toxic | – | – | – | – | – | –
6 | CC(=O)N[C@@H](COCCN=[N+]=[N-])C(=O)NCc1ccccc1 | – | inactive | inactive | > 300 mg/kg | > 300 mg/kg | – | – | – | – | – | – | – | – | – | – | – | – | – | –
7 | CCC1(c2ccccc2)C(=O)NC(=O)NC1=O [PHENOBARBITAL] | – | inactive | inactive | 22 mg/kg | – | 0.5 h | 5 h | 1 h | 9.1 mg/kg | – | – | 0.5 h | – | – | – | – | – | – | –
8 | CCCC(CCC)C(=O)[O-].[Na+] [VALPROATE SODIUM] | – | inactive | inactive | 270 mg/kg | – | 0.5 h | 0.5 h | 0.25 h | – | – | – | 0.25 h | – | – | – | – | – | – | –
9 | C#CCOC[C@H](NC(C)=O)C(=O)NCc1ccc(N=C=S)cc1 | Active | inactive | inactive | > 300 mg/kg | > 300 mg/kg | – | – | – | – | – | – | – | – | Active | Active | – | – | – | –
10 | C#CCOC[C@@H](NC(C)=O)C(=O)NCc1ccccc1 | – | inactive | inactive | 16 mg/kg | 59 mg/kg | – | 0.5 h | 0.25 h | 7.9 mg/kg | > 500 mg/kg | 29 mg/kg | 0.25 h | – | – | – | 0.5 h | 3.7 | >63 | –
11 | CC(=O)N[C@@H](COCCN=C=S)C(=O)NCc1ccccc1 | – | inactive | inactive | > 300 mg/kg | 30 mg/kg | – | 4 h | 0.5 h | < 30 mg/kg | – | – | 0.5 h | – | – | – | – | – | – | –
12 | CC(=O)N[C@H](COCCN=[N+]=[N-])C(=O)NCc1ccc(N=C=S)cc1 | – | inactive | inactive | 100 mg/kg | 100 mg/kg | – | – | 4 h | – | – | – | 0.5 h | – | – | – | – | – | – | Active
13 | CC(=O)N[C@@H](CO)C(=O)NCc1ccc(N=C=S)cc1 | – | inactive | inactive | 100 mg/kg | 30 mg/kg | – | – | – | 180 mg/kg | > 30 mg/kg | – | – | – | – | – | – | – | – | –
14 | C#CCOC[C@@H](NC(C)=O)C(=O)NCc1ccc(N=C=S)cc1 | Active | inactive | inactive | 45 mg/kg | 110 mg/kg | – | – | 1 h | > 30 mg/kg | > 30 mg/kg | 53 mg/kg | 0.25 h | – | Active | Active | 0.5 h | 2.4 | – | –
15 | C#Cc1ccc(CNC(=O)[C@@H](COCCN=C=S)NC(C)=O)cc1 | inactive | inactive | inactive | – | – | – | – | – | – | – | – | – | – | – | – | – | – | – | –
16 | C#Cc1ccc(CNC(=O)[C@@H](COC)NC(C)=O)cc1 | – | inactive | inactive | 3 mg/kg | 10 mg/kg | 0.5 h | – | 0.5 h | – | < 30 mg/kg | – | 0.5 h | – | – | – | – | – | – | –
17 | CC(=O)N[C@@H](COCCN=[N+]=[N-])C(=O)NCc1ccc(N=C=S)cc1 | – | inactive | inactive | 100 mg/kg | 300 mg/kg | – | – | 0.25 h | – | – | – | – | – | – | – | – | – | – | Active
18 | CC(=O)N[C@H](CO)C(=O)NCc1ccc(N=C=S)cc1 | – | inactive | inactive | 24 mg/kg | 47 mg/kg | – | 4 h | 0.5 h | 4.2 mg/kg | > 250 mg/kg | – | 0.25 h | – | – | – | – | 2 | >59 | –
19 | C#Cc1ccc(CNC(=O)[C@H](COC)NC(C)=O)cc1 | – | inactive | inactive | > 300 mg/kg | 300 mg/kg | – | – | 0.5 h | – | – | – | 0.5 h | – | – | – | – | – | – | –
20 | CC(=O)N[C@H](COCCN=[N+]=[N-])C(=O)NCc1ccccc1 | – | inactive | inactive | 100 mg/kg | 100 mg/kg | – | 0.25 h | 4 h | > 40 mg/kg | > 30 mg/kg | 44 mg/kg | 4 h | – | – | – | 0.5 h | – | – | –
